Here are results for two compounds from ChEMBL document CHEMBL1687917, “Increased bioavailability of tricin-amino acid derivatives via a prodrug approach” (J Med Chem, 2011).

SMILES strings stand for the structures.

A short description of data set [1]: Cmax in Crl:CD (SD) rat at 300 mg/kg, po after 0.5 to 8 hrs by RP-HPLC. In kind it is ADME, organism-based. More on the design: dose 300 mg/kg, route oral. Conditions: in vivo. The method in brief: (§1)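 Male Crl:CD (SD) rats were given a single oral bolus of the prodrug by gavage at 100, 300 or 1000 mg kg^-1. Blood was drawn from the tail at 0, 0.5, 2, 4 and 8 h, and plasma was separated by centrifugation (6000 rpm, 10 min, 4 °C) and held at -25 °C for no more than 19 days. Released tricin was quantified. Two Cmax values were reported, with AUC over 0-8 h; means ± SEMs, n = 3.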

The test system of data set [2] is Mus musculus. As to the kind of experiment: Toxicity in Crlj:CD1 (ICR) mouse assessed as abnormal appearance at 300 mg/kg/day, po for 14 days. It is filed as organism-based. More on the design: route oral. Conditions: in vivo, 336 h.
Data set [3] deals with Mus musculus. The data set is described as follows: Toxicity in Crlj:CD1 (ICR) mouse assessed as abnormal hematology at 300 mg/kg/day, po for 14 days. In kind it is organism-based. On the set-up: route oral. The conditions noted are these: in vivo, 336 h.
The nature of data set [4]: Cmax in Crl:CD (SD) rat at 1000 mg/kg, po after 0.5 to 8 hrs by RP-HPLC. It is filed as ADME, organism-based. On the set-up: dose 1000 mg/kg, route oral. The conditions noted are these: in vivo. The method in brief: as §1
In data set [5] the test system is Mus musculus. As to the kind of experiment: Toxicity in Crlj:CD1 (ICR) mouse assessed as abnormal body weight at 300 mg/kg/day, po for 14 days. It is filed as organism-based. More on the design: route oral. Conditions: in vivo, 336 h.
Data set [6] can be described thus: Stability of the compound in MDCK cell lysate assessed as half life. In kind it is ADME, cell-based, Canis lupus familiaris. Conditions: dog. The method in brief:
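Whole-cell lysate was prepared from 1.33 × 10⁶ MDCK cells with lysis buffer, and prodrugs were incubated with it. Half-life was taken as the time to 50% release of parent drug through carbamate hydrolysis by endogenous enzymes; means ± SEMs, n = 3.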

A short description of data set [7]: AUC (0 to 8 hrs) in Crl:CD (SD) rat at 100 mg/kg, po after 0.5 to 8 hrs. On the set-up: time < 8 hr, dose 100 mg/kg, route oral. Conditions: plasma. It is filed as ADME, organism-based. The method in brief:
as §1

The test system of data set [8] is Mus musculus. As to the kind of experiment: Toxicity in Crlj:CD1 (ICR) mouse assessed as abnormal blood chemistry at 300 mg/kg/day, po for 14 days. It is filed as organism-based. More on the design: route oral. Conditions: in vivo, 336 h.
A short description of data set [9]: AUC (0 to 8 hrs) in Crl:CD (SD) rat at 1000 mg/kg, po after 0.5 to 8 hrs. Conditions: plasma. On the set-up: time < 8 hr, dose 1000 mg/kg, route oral. In kind it is ADME, organism-based. The method in brief: as §1
Data set [10] can be described thus: AUC (0 to 8 hrs) in Crl:CD (SD) rat at 300 mg/kg, po after 0.5 to 8 hrs. More on the design: time < 8 hr, dose 300 mg/kg, route oral. In kind it is ADME, organism-based. The conditions noted are these: plasma. The method in brief: as §1
Data set [11] relates to Mus musculus. As to the kind of experiment: Toxicity in Crlj:CD1 (ICR) mouse assessed as abnormal autopsy test at 300 mg/kg/day, po for 14 days. It is filed as organism-based. More on the design: route oral. The conditions noted are these: in vivo, 336 h.
Data set [12] has as its system Mus musculus. The data set is described as follows: Toxicity in Crlj:CD1 (ICR) mouse assessed as abnormal food consumption at 300 mg/kg/day, po for 14 days. The conditions noted are these: in vivo, 336 h. On the set-up: route oral. It is filed as organism-based.
A short description of data set [13]: Cmax in Crl:CD (SD) rat at 100 mg/kg, po after 0.5 to 8 hrs by RP-HPLC. Conditions: in vivo. In kind it is ADME, organism-based. More on the design: dose 100 mg/kg, route oral. In a few lines: as §1
The subject of data set [14] is Plasma. The data set is described as follows: Plasma concentration in Crl:CD (SD) rat at 100 mg/kg, po after 0.5 to 4 hrs. It is filed as ADME, organism-based. More on the design: dose 100 mg/kg, route oral. Conditions: in vivo. The method in brief: (§2)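 Tricin was suspended in 1% aqueous methylcellulose (10 mL kg^-1), sonicated and given as a single gavage dose of 100, 300 or 1000 mg kg^-1 to male and female Crl:CD (SD) rats. Tail blood was taken at 0, 0.5, 2 and 4 h, and plasma tricin was quantified by RP-HPLC; means ± SEMs, n = 3.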

The subject of data set [15] is Plasma. As to the kind of experiment: Plasma concentration in Crl:CD (SD) rat at 1000 mg/kg, po after 0.5 to 4 hrs. It is filed as ADME, organism-based. On the set-up: dose 1000 mg/kg, route oral. The conditions noted are these: in vivo. The method in brief:
as §2

The subject of data set [16] is Plasma. As to the kind of experiment: Plasma concentration in Crl:CD (SD) rat at 300 mg/kg, po after 0.5 to 4 hrs. More on the design: dose 300 mg/kg, route oral. It is filed as ADME, organism-based. Conditions: in vivo. The method in brief: as §2

In general, Cmax refers to the highest concentration seen after dosing. As a reminder, the half-life is how long it takes for the measured level to halve. As usually defined, the AUC(0-t) is exposure summed from dosing to a finite time, without extrapolation to infinity. Consider `COc1cc(-c2cc(=O)c3c(O)cc(O)cc3o2)cc(OC)c1OC(=O)N[C@@H](C)C(=O)N[C@@H](CCC(=O)O)C(=O)O`, for which the figures for the Cmax in [1], in data set [4] and in data set [13] were 2870 ng/mL, 2880 ng/mL and 692 ng/mL, respectively. In addition, the Activity entry in the data set with Mus musculus [2], in the data set with Mus musculus [3], in the data set with Mus musculus [5], in the data set on Mus musculus [8], in the data set on Mus musculus [11] and in the data set on Mus musculus [12] was “Non-toxic” in each case. The half-life in data set [6] worked out at 2.75 h. Further, the AUC(0-t) at 8 h in data set [7] is 10300 ng·h/mL; in data set [9], 21500 ng·h/mL; in [10], 15100 ng·h/mL.
As to `COc1cc(-c2cc(=O)c3c(O)cc(O)cc3o2)cc(OC)c1O` [TRICIN], the Cp with Plasma [14], in the data set on Plasma [15] and with Plasma [16] was under 60 ng/mL in each case.
